The structures appear in SMILES notation.

The data set deals with Mus musculus. The data set can be described thus: Toxicity in BALB/c-nu mouse xenografted with human HEL cells assessed as body weight loss at 120 mg/kg/day, po administered for 21 days measured everyday during compound dosing. The data set is classed as organism-based. On the set-up: route oral. To be noted: in vivo, 504 h. The gist of the method: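 Male BALB/c-nu mice with s.c. HEL xenografts, 6 per group, given 120 mg/kg/day orally for 21 days; vehicle group received PBS containing DMSO. Body weight monitored regularly during treatment; mean ± SD.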

Consider `O=C(CCCCCOc1no[n+]([O-])c1S(=O)(=O)c1ccccc1)NO`, for which the Activity entry is recorded as “Non-toxic”.

The values above are taken from ChEMBL document CHEMBL3425494, “Design, synthesis, and antitumor evaluation of novel histone deacetylase inhibitors equipped with a phenylsulfonylfuroxan module as a nitric oxide donor” (J Med Chem, 2015).
